According to ChEMBL document CHEMBL1151903, “Unique behavior of 2,6-bis(bromomethyl)naphthalene as a highly active organic DNA crosslinking molecule” (Bioorg Med Chem, 2009):
The source made the active and inactive calls. No cut-off for these calls is given here.

Key:
[1] = Stability in aqueous solution assessed as half life; format: physicochemical
In short: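 Compound at final 10 µM in 0.01 M sodium phosphate buffer pH 7.4/MeCN (4:1). Decomposition followed by reversed-phase RP-18 HPLC with UV detection, eluting with MeCN–H2O or MeOH–H2O; half-life taken from the decomposition rate.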

Nucleic Acid [2] = test: Induction of […] DNA interstrand crosslinking activity at > 100 uM after 6 hrs by agarose gel electrophoresis; format: nucleic-acid assay
In short: (§1)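 Linearized pBluescript plasmid DNA (460 ng) exposed to compound in DMSO at 37 °C for 6 h. DNA recovered by EtOH precipitation and lyophilized, then taken up in 1 mM EDTA in 30% aqueous DMSO. Heat-denatured at 95 °C for 5 min and ice-quenched. Run on 1% agarose gel and stained with ethidium bromide.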

[3] = system: Salmonella enterica subsp. enterica; test: Mutagenic activity in Salmonella typhimurium TA92 assessed as crosslinking-associated increase in number of revertants after 2 days by Ames test; format: toxicity, organism-based; conditions: salmonella enterica subsp. enterica serovar typhimurium, 48 h
In short: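 TA92 grown 15.5 h at 37 °C in nutrient broth/NaCl. Culture (0.1 mL) mixed with DMSO-diluted compound (50 µL) in 0.1 M sodium phosphate pH 7.4 and preincubated 20 min at 37 °C. Mixed into 0.6% soft agar and overlaid on minimal agar. Revertant colonies counted manually after 2 days at 37 °C; mean of six plates.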

[4] = system: Salmonella enterica subsp. enterica; test: Mutagenic activity in Salmonella typhimurium TA100 assessed as crosslinking-associated increase in number of revertants after 2 days by Ames test; format: toxicity, organism-based; conditions: salmonella enterica subsp. enterica serovar typhimurium, 48 h
CCRF-HSB-2 = test: Antiproliferative activity against human CCRF-HSB2 cells after 24 hrs by trypan blue exclusion assay; format: functional, cell-based; conditions: CCRF-HSB-2, 24 h
In short: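 CCRF-HSB-2 cells in RPMI1640 with 10% fetal calf serum, 37 °C, 5% CO2, seeded at 3 × 10^5 cell/mL in 3 mL per well. Pre-incubated 24 h, then given compound as DMSO solution (3 µL per well) for 24 h. Trypan blue-excluding cells counted.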

Nucleic Acid [5] = test: Induction of […] DNA interstrand crosslinking activity at 10 uM after 6 hrs by agarose gel electrophoresis; format: nucleic-acid assay; in short: as §1
Nucleic Acid [6] = test: Induction of […] DNA interstrand crosslinking activity at 1 uM after 6 hrs by agarose gel electrophoresis; format: nucleic-acid assay; in short: as §1

| Structure (SMILES) | half-life [1] [h] | Activity [3] | Activity [4] | also measured |
| --- | --- | --- | --- | --- |
| BrCc1ccc2nc(CBr)ccc2c1 | 12.8 | – | – | – |
| BrCc1ccc(CBr)c2ncccc12 | 10.5 | – | – | – |
| BrCc1ccc(CBr)c2ccccc12 | 0.567 | Active | Active | Activity (Nucleic Acid [5]): Active; Activity (Nucleic Acid [6]): Active |

The next lines start with results.

| half-life [1] [h] | Structure (SMILES) | Activity [3] | Activity [4] | also measured |
| --- | --- | --- | --- | --- |
| < 0.167 | BrCc1ccc2cc(CBr)ccc2c1 | Active | Active | Activity (Nucleic Acid [2]): inactive; IC50 (CCRF-HSB-2): 4 µM |
| 5.5 | ClCc1ccc(CCl)c2ccccc12 | – | – | – |
| 0.95 | ClCc1ccc2cc(CCl)ccc2c1 | – | – | – |
